Measurements pooled from the literature.
Compare with care: the assays were run in different laboratories.
Cell line: SW480
Effect on: cell growth or viability

SMILES	test	conditions	quantity	result
COC1=C2C[C@@H](C)C[C@H](OC)[C@H](O)[C@@H](C)/C=C(\C)[C@H](OC(N)=O)[C@@H](OC)/C=C\C=C(/C)C(=O)NC(=CC1=O)C2=O	MTT		IC50	308 nM
Cc1cc2c(cc1N1C(=O)c3cccc4c(CCCO)ccc(c34)C1=O)n(C)c(=O)n2C (racemic)	resazurin		GI50	> 10000 nM
COc1cc(Nc2nccc(-c3cnn4nc(OC)ccc34)n2)cc(C(F)(F)F)c1	ATP luminescence		IC50	720 nM
O=C(O)C[C@H](O)C[C@H](O)/C=C/c1c(C2CC2)nc2ccccc2c1-c1ccc(F)cc1	SRB	72 h	IC50	32.3 µg/mL
COc1cc([C@@H]2c3cc4c(cc3[C@@H](O[C@@H]3O[C@@H]5CO[C@@H](C)O[C@H]5[C@H](O)[C@H]3O)[C@H]3COC(=O)[C@H]23)OCO4)cc(OC)c1O	MTT	48 h	IC50	17100 nM
C=CCNC1=C2C[C@@H](C)C[C@H](OC)[C@H](O)[C@@H](C)/C=C(\C)[C@H](OC(N)=O)[C@@H](OC)/C=C\C=C(/C)C(=O)NC(=CC1=O)C2=O	MTT		IC50	657 nM
CC(C)C[C@H](NC(=O)[C@H](Cc1ccccc1)NC(=O)c1cnccn1)B(O)O	ATP luminescence		IC50	8.6 nM
CC[C@H](C)C(=O)O[C@H]1C[C@@H](C)C=C2C=C[C@H](C)[C@H](CC[C@@H]3C[C@@H](O)CC(=O)O3)[C@H]21	SRB	72 h	IC50	8.85 µg/mL
